CHOP inhibitor: CHOP inhibition in unfolded protein response; inhibition, % at 10 µM; actives 3.8% (n = 220,000); AID 2732; CHO-K1 CHOP-promoter luciferase, tunicamycin-induced, 15-18 h;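 active means compounds that reduced the stress-induced luciferase reporter signal by more than about 70% of percent inhibition, limit read from the data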;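 further: 0% = tunicamycin plus vehicle and 100% = wells without tunicamycin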
T cruzi inh: blocks replication of Trypanosoma cruzi; T. cruzi beta-gal in NIH3T3, luminescence, 90 h; inhibition, % (no concentration beside the values); actives 1.4% (n = 300,000);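 active means mean inhibition across valid replicates above about 55%, limit read from the data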;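 further: signal also drops with host cell toxicity which is not excluded here; 0% = plate median of DMSO wells and 100% = zero luminescence signal; higher percent means less beta-gal luminescence so fewer parasites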
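System: mouse NIH/3T3 fibroblasts infected with β-gal-expressing T. cruzi Tulahuen C4 / Input: NIH/3T3 cells, 5,000 per well / Buffer or medium: Low-serum DMEM with 2% FBS / Probe or stimulus: 5000 reporter trypomastigotes per well / Schedule: ≥90 h infection period, 3 h prior cell attachment / Measured by: GalScreen luminescence, 60 min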
XBP1 UPR activ: activators of adaptive arm of unfolded protein response (XBP1) | actives 0.33% (n = 330,000) | activation, % at 20 µM | CHO-XBP1 luciferase reporter, IRE1-XBP1 UPR activation, luminescence; percent of tunicamycin response, DMSO as zero;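 active means versus positive control, 20 µM dose yields 30% or more activation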;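 further: 100% = tunicamycin at 10 µg/mL and 0% = DMSO only wells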
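Test system: CHO-XBP1 luciferase reporter cells | Buffer or medium: Serum-containing F12 medium, 10% FBS | Schedule: 6 h compound exposure at 37 °C, 5% CO2 | Detection: Steady-Glo luciferase glow luminescence, 10 min after reagent addition | Read-out basis: Activation, % of tunicamycin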
CHOP UPR activ: apoptotic UPR (CHOP) activation. CHO-CHOP luciferase reporter, luminescence; percent of tunicamycin response over DMSO baseline. activation, % at 10 µM. actives 0.34% (n = 330,000);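 active means at 10 µM dose, activation of 40% or more, normalized to positive control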;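 further: 100% = tunicamycin at 10 µg/mL and 0% = DMSO alone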
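Assay system: CHO cells with stable CHOP pathway luciferase reporter; Buffer or medium: F12 plus 10% serum; Times: 16-18 h cell attachment, then 6 h compound exposure, 37 °C; Signal: luciferase luminescence; Read-out basis: percent activation relative to tunicamycin control; Control set: tunicamycin high control, DMSO low control.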
Dynein transport: blocks dynein driven cargo transport along microtubules; 3617.4 mouse cells, GR-EGFP nuclear translocation imaging; test concentration mostly 20 µM; stimulated with dexamethasone, 1 µM; stronger effect = lower value; z-score, hits read low; actives 0.47% (n = 220,000); AID 1381;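 active means plate z-score of nuclear minus cytoplasmic receptor signal below a set negative limit, without overly bright fluorescence or cell loss, cut at about -3.5 in these data, passing the limit was not always enough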;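 further: z-score of nuclear minus cytoplasmic ring GR-EGFP intensity difference per well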
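Buffer or medium: tet-free, stripped-serum medium; Also added: dexamethasone, 1.0 µM final; Technique: high-content fluorescence imaging after fixation; Times: 48 h induction, 1 h compound, 30 min dex at 37 °C; Read-out: per-cell GR-EGFP intensity, nucleus versus surrounding cytoplasmic ring, well-averaged.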
Lmaj promast: inhibitors of Leishmania major promastigote growth. Leishmania major promastigotes, resazurin fluorescence viability. inhibition, % at 10 µM. actives 9% (n = 200,000); in the data active means inhibition above about 50%;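 further: promastigotes grown with compound for 44 hours at 28 °C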
Numbers without * were called inactive; ? = inconclusive; . = no result given. This is one part of a sample in which hits are shown more often than they occur.

SMILES	CHOP inhibitor	T cruzi inh	XBP1 UPR activ	CHOP UPR activ	Dynein transport	Lmaj promast
Cc1c(-n2c(SCC(=O)O)nnc2-c2ccccc2Br)c(=O)n(-c2ccccc2)n1C	12	-31	-3	1	-0.11	.
CC(C)CN(C(=O)COC(=O)c1ccc2c(c1)OCO2)c1c(N)n(Cc2ccccc2)c(=O)[nH]c1=O	.	-9	-2	-1	.	.
Fc1ccc(-n2cc(CNCCc3ccncc3)c(-c3ccccc3Cl)n2)cc1	22	13	-4	-2	0.58	64*
Cc1cccc(OCC(=O)N2CCC(N3CCCCCC3)CC2)c1	-20	19	0	-1	0.32	92*
O=C(N/N=C/c1ccc(-c2cccc([N+](=O)[O-])c2)o1)c1ccccc1O	37	-10	2	0	1.7	93*
COC(=O)c1cc2sc(Cl)cc2n1Cc1nc(-c2ccccc2)oc1C	31	-6	-5	0	-0.58	-2
N#C/C(=C\c1cc(Cl)ccc1O)C(=O)NC1CCCCC1	64	-9	5	6	-0.85	9
Cc1cccc(/C=N/n2c(-c3cc(-c4ccccc4)n[nH]3)n[nH]c2=S)c1	75*	9	0	5	-0.89	5
O=C(NCCCN1CCOCC1)c1sc2cc(F)ccc2c1Cl	0	9	0	3	-1.2	93*
O=C1CCCN1CCCN=c1c([N+](=O)[O-])nn(-c2ccc(Cl)cc2)n1O	8	68*	.	.	2.2	73*
Cc1ccc(O)c(NC(=O)c2cccc(NC(=O)c3ccco3)c2)c1	27	-16	2	1	0.85	98*
CCN(c1cccc(C)c1)c1nc2ccsc2c(=O)s1	73*	-5	1	-2	-0.1	2
COc1ccc(NC(=S)N2CCNC(=O)C2CC(=O)Nc2cccc(Cl)c2C)cc1 (stereo unspecified)	-1	-13	2	-2	1	52*
Cc1ccc(-n2c(=O)c3c(n4cnnc24)-c2ccccc2CC32CCCCC2)cc1	26	10	-4	4	3.9	96*
Cc1ccc(O)c(C(=O)c2coc(=N)c(C(=O)NC(C)C)c2)c1	6	-8	1	0	-0.57	71*
O=c1[nH]c(CN2CCN(C/C=C/c3ccccc3)CC2)nc2cc(Cl)ccc12	-16	61*	-1	4	0.32	49
OCCN(CCO)CC(O)COc1ccc(C23CC4CC(CC(C4)C2)C3)cc1 (stereo unspecified)	27	7	.	.	2.6	100*
Cc1ccc(C(=O)N2CCN(c3ncccn3)CC2)cc1S(=O)(=O)N1CCCCC1	25	12	2	4	-0.17	59*
O=C(CS(=O)(=O)Cc1ccccc1)N1CCN(c2cccc(C(F)(F)F)c2)CC1	55	13	-1	0	0.16	-1
CC(C)c1onc(C(=O)N2CCN(c3ccccc3)CC2)c1[N+](=O)[O-]	1	?	-4	1	-1.5	.
CCS(=O)(=O)N1Cc2ccccc2CC1C(=O)Nc1nc(C)cs1 (stereo unspecified)	6	-1	2	3	0.74	6
O=C(OCc1ccc([N+](=O)[O-])cc1)c1cc(=O)c2ccccc2o1	.	-9	3	1	.	.
CC(C)C(c1nnnn1Cc1ccco1)N1CCN(c2cccc(Cl)c2)CC1 (stereo unspecified)	12	5	-2	0	-1.3	85*
O=S(=O)(NCc1ccc2c(c1)OCO2)c1cccc2cccnc12	4	-2	-2	0	-0.17	92*
Cc1nn(Cc2c(F)c(F)c(F)c(F)c2F)c(C)c1NC(=O)c1cccc(COc2ccc(Cl)cc2)c1	56	.	0	13	-0.74	-2
SMILES	CHOP inhibitor	T cruzi inh	XBP1 UPR activ	CHOP UPR activ	Dynein transport	Lmaj promast
O=C(c1ccc(Cl)c([N+](=O)[O-])c1)N(c1ccccn1)c1ccccn1	9	6	1	1	-0.32	70*
CC1=CC2=NC(=O)/C(=C\c3cc(C)n(-c4ccc(F)cc4)c3C)C(=N)N2O1	5	-1	6	2	0.26	-2
COc1cc(/C=C(\NC(=O)c2cc(OC)c(OC)c(OC)c2)C(=O)NC(C(=O)O)c2ccccc2)cc(OC)c1OC (stereo unspecified)	.	-8	-6	-2	.	.
Cc1cccc(-c2nsc(SCC(=O)Nc3ccc4c(c3)OCO4)n2)c1	21	17	1	1	-0.23	0
Cc1cc(N2CCN(C3CCCCC3)CC2)nc2cccc(O)c12	16	3	-3	2	-0.88	85*
OCCN=c1cc(-c2ccccc2)oc2ccc(Cl)cc12	37	21	6	-1	0.049	84*
COc1ccc(C(=O)N/N=C/c2sc3ccccc3c2O)cc1	24	12	.	.	-0.88	77*
C1=CC2CC1CC2CN1CCN(c2ccccc2)CC1 (stereo unspecified)	19	-15	1	1	-1.4	85*
O=C(NCc1ccco1)c1nn2c(C(F)(F)F)cc(-c3cccs3)nc2c1Br	42	19	0	3	-0.89	100*
O=C(C(Cl)Cl)N1CCN(Cc2ccccc2)CC1	25	3	-4	16	2.2	-5
CCOC(=O)C1CCN(CCC(=O)Nc2ccc(C)c(C)c2)CC1	2	.	-2	-1	-0.57	88*
COc1ccc(NC(=O)CN2CCN(CC(=O)Nc3ccc(OC)cc3)CC2)cc1	.	-11	-3	0	.	.
COc1ccc(-c2nnc(SCc3csc(N)n3)n2C)cc1	21	.	-1	0	-0.52	-10
COc1ccc(CNC(=O)COC(=O)c2ccc(F)c(S(=O)(=O)N3CCOCC3)c2)cc1	.	.	1	-1	.	.
CC(CCc1ccccc1)NC(=O)c1ccc(-n2cncn2)c([N+](=O)[O-])c1 (stereo unspecified)	.	0	-3	0	.	.
C/C(=N/NC(=O)c1ccc(Br)o1)c1cccc(NC(=O)c2ccc(C)o2)c1	-23	-24	0	3	-0.13	92*
O=C(CSc1nnc(NC(=O)C2CC2)s1)NCc1ccccc1Cl	.	12	-1	0	.	.
CS(=O)(=O)N1CCc2cc(C(=O)Nc3ccc(COCC(F)(F)F)cc3)ccc21	.	-24	-1	-2	.	.
COC(=O)CCSc1nc(N2CCOCC2)c2c(c1C#N)CC(C)(C)OC2	.	-42	0	-1	.	.
COc1cc(NC(=O)CCN2CCN(C/C=C/c3ccccc3)CC2)cc(OC)c1	.	58*	-3	1	.	.
